# A selection: hits, their analogues and other compounds. The true share with any hit is near 1.8%.
# CHRM4 PAM: human M4 muscarinic receptor positive allosteric modulators, primary screen, CHO-K1 cells, Fluo-8 calcium fluorescence; CHO-K1 hM4/Gqi5, ACh EC20; 0% = ACh EC20, 100% = maximal ACh; activation, % at 3 µM; hit rate 0.4% among 360,000;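 active = activation above its plate's cutoff, the mean activation of sample wells plus 3 SD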
# Target sequence (P08173 whole entry, looked up): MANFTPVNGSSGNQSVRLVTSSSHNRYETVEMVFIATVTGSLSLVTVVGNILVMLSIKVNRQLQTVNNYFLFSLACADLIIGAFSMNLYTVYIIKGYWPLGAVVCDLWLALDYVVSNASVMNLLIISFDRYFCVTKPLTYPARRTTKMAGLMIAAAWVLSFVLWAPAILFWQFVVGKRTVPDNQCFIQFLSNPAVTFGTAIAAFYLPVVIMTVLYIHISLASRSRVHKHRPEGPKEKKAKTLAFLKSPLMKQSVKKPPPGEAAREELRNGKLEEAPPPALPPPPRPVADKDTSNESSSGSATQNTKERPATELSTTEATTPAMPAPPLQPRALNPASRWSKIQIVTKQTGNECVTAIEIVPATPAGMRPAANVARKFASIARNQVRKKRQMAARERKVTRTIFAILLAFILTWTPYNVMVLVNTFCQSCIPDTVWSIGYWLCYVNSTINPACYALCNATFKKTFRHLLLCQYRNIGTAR
# CHRM5 PAM: human M5 muscarinic receptor positive allosteric modulators, primary screen, CHO-K1 cells, Fluo-8 calcium fluorescence | CHO-K1 hM5, ACh EC20 PAM; 0% = ACh EC20, 100% = ACh EC100 | activation, % at 3 µM | hit rate 0.3% among 360,000 | AID 624038, 2012;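 active = activation above the run cutoff, the mean activation of all test compounds plus 3 SD, cut at about 18% in these data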
#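 Replicates: One well per compound, no replicates | System: Human M5 receptor in CHO-K1 cells | Benchmarks: Low control EC20 acetylcholine (0%), high control EC100 acetylcholine (100%) | Probe or stimulus: Acetylcholine, EC20 level | Times: Fluo-8 loading 80 min at 37 °C plus 30 min room temperature | Signal: Intracellular calcium via Fluo-8 fluorescence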
# M5 antag: human M5 muscarinic receptor antagonists, primary screen, CHO cells, Fluo-8 calcium fluorescence; Muscarinic acetylcholine receptor M5 (Homo sapiens), P08912; CHO-hM5 cells, ACh EC80; inhibition, % at 3 µM; hit rate 0.59% among 360,000;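 active = inhibition above a per-plate cutoff, the mean of that plate's test compounds plus 3 SD, cut at about 27% in these data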;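 also: 0% = acetylcholine EC80 with DMSO and 100% = DMSO without agonist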
# CHRM5 agonist: human M5 muscarinic receptor agonists, primary screen, CHO-K1 cells, Fluo-8 calcium fluorescence | CHO-K1 hM5 cells; 0% DMSO wells, 100% maximal acetylcholine response | activation, % at 3 µM | hit rate 0.19% among 360,000;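 active = activation above the run's mean over test compounds plus 3 SD, cut at about 23% in these data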;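 also: signal is peak over basal fluorescence ratio across the kinetic read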
# M4 antag: human M4 muscarinic receptor antagonists, primary screen, CHO cells, Fluo-8 calcium fluorescence; hit rate 0.73% among 360,000; inhibition, % at 3 µM; CHO-hM4 cells, ACh EC80; Muscarinic acetylcholine receptor M4 (Homo sapiens), P08173;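 active = inhibition above its plate's cutoff, the mean inhibition of sample wells plus 3 SD, cut at about 27% in these data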;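 also: 0% = acetylcholine EC80 with DMSO and 100% = DMSO without agonist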
# CHRM4 agonist: human M4 muscarinic receptor agonists, primary screen, CHO-K1 cells, Fluo-8 calcium fluorescence; Muscarinic acetylcholine receptor M4 (Homo sapiens), P08173; CHO-K1 hM4/Gqi5; vehicle 0%, full acetylcholine response 100%; activation, % at 3 µM; hit rate 0.14% among 360,000;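 active = activation above the run mean over all test wells plus 3 SD, cut at about 32% in these data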;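 also: peak over basal fluorescence ratio per well then scaled between controls; 0% = DMSO wells and 100% = acetylcholine at EC100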
# * = called active by the depositor.
SMILES,CHRM4 PAM,CHRM5 PAM,M5 antag,CHRM5 agonist,M4 antag,CHRM4 agonist
COc1cc(/C=C2/SC(=S)NC2=O)ccc1OS(=O)(=O)c1ccc(C)cc1,-13,-17,36*,5,11,10
CC(C)N1CCN(c2ccncc2S(=O)(=O)N2CCCCC2)CC1,-11,-20,65*,-3,24,0
Cc1ccc(-n2nnnc2CNC(=O)c2ccc(Br)o2)cc1C,1,3,5,-5,-1,1
O=C(Nc1ccc(Oc2ccccc2)nc1)C1CCN(Cc2cccc(F)c2)CC1,-2,-13,31*,-4,1,6
O=C(c1cc(COc2ccc3ncccc3c2)on1)N1CCCC1,6,-20,9,1,10,11
Cc1ccc(NC(=S)NCCO)c(C)c1,16*,6,-3,-3,11,1
COc1ccccc1CNC1CCCc2ccccc21 (stereo unspecified),-14,-9,17,-7,30*,1
Cc1cccc[n+]1CC(=O)N1c2ccccc2Sc2ccccc21,-24,-20,99*,-11,96*,0
CCN(CC)CC(=O)N1c2ccccc2Sc2ccccc21,-18,-18,92*,-5,84*,1
O=C1CC(=O)N(CCNc2ncc(C(F)(F)F)cc2Cl)C(=O)N1,4,-8,2,3,2,0
CCCCCCN1C=CC(=C/C=C(\C#N)C(=O)OCC)C=C1,-21,-22,34*,51*,36*,253*
CN(C)CCCC1(O)c2ccccc2C=Cc2ccccc21,-14,-23,24,-6,17,1
CSc1ncc(CN2CCN(C3CCCC3)C(CCO)C2)cn1 (stereo unspecified),-41,1,3,-10,42*,0
CC(C)(C)c1ccc(-n2ncc3c2CCCC3NC(=O)CN2CCCCC2=O)cc1 (stereo unspecified),-2,8,-15,1,1,3
CCCCCn1c(CNC(=O)CC)nc2ccccc21,1,-10,-2,43*,3,1
COCCNc1nc(NCc2cccc(OC)c2OC)c2sccc2n1,-4,-7,9,0,-2,6
CCCCc1c(-c2ccccc2)ncn1CCc1ccccc1OC,-12,-21,8,1,15,6
CC(C)COc1ccc(-c2nnc(-c3ccncc3)o2)cc1,17,1,5,1,6,2
Cc1cc(C)[n+]2[nH]c(N)c(N=Nc3ccccc3)c2n1,10,22*,-17,3,1,2
c1ccc2c(c1)COc1c3cc4c(cc3nn1-2)OCO4,20*,3,-8,0,-17,2
CC(C)C[C@@H](CN1CCCC1CN1C(=S)NC[C@@H]1Cc1ccc(O)cc1)N1C[C@H](Cc2ccc(O)cc2)N(CCc2ccccc2)C1=S (stereo partly specified),7,0,-5,1,-12,0
COc1ccc(NS(=O)(=O)c2cccc(C(=O)NCC(c3ccccc3OC)N3CCCC3)c2)cc1 (stereo unspecified),-10,-34,21,-10,18,1
Cc1sc2ncnc(NCC(O)c3ccc([N+](=O)[O-])cc3)c2c1C (stereo unspecified),-9,-14,36*,5,13,20
O=C(C[n+]1cc(-c2ccccc2)n2c1CCC2)Nc1nc(-c2ccc(F)cc2)cs1,-5,1,7,-8,10,0
CC(=O)c1ccc(NC(=O)C(C)O/N=C(\N)c2ccccc2)cc1 (stereo unspecified),7,0,2,6,-2,3
Cc1ccsc1C(=O)NNC(=O)CCN1CCN(c2ccccc2)CC1,23*,2,11,1,-13,0
O=C1c2ccccc2C(=O)N1CC#CCN1CCN(C(c2ccccc2)c2ccccc2)CC1,-7,-14,6,-7,-23,0

# Bioassay records (PubChem BioAssay)
